Results on eleven compounds are retold here after ChEMBL document CHEMBL5385868, “Bifunctional carbazole derivatives for simultaneous therapy and fluorescence imaging in prion disease murine cell models” (Eur J Med Chem, 2023).

Activity calls are given as the source filed them. The calls are words filed in the database; no cut-off is given here.

Data set [1] can be described thus: Cytotoxicity against RML infected mouse ScGT1 cells assessed as reduction in cell viability at 1 uM measured after 5 days by MTT assay relative to control. It is filed as toxicity, cell-based. The settings on record: scgt1, 120 h, time 5 day. Summed up:
(§1)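 MTT viability in RML-infected ScGT1 cells after 5 days exposure to 0.1, 1 or 10 µM compound, vehicle control. MTT 5 mg/mL in PBS for 3 h at 37 °C, 5% CO2; dissolved in DMSO/2-propanol (1:1), 30 min at room temperature, then plate read; triplicate.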

Data set [2] in a line: Anti-prion activity against RML infected mouse ScGT1 cell lysate assessed as PrPSc residual level at 0.1 uM measured after 5 days by Western blot analysis relative to control. It is filed as functional. The settings on record: time 5 day. In a few lines:
(§2)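 RML-infected ScGT1 cells, confluent, split 1:10 and seeded in triplicate; compound (DMSO stock diluted in water) added to medium two days after seeding at 0.1, 1 or 10 µM, vehicle control; 5 days treatment. Lysates (1 mg/mL) digested with 20 µg/mL PK, 1 h, 37 °C, stopped with PMSF, ultracentrifuged; pellets blotted with anti-PrP Fab D18. PrPSc remaining expressed relative to untreated lysates.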
For orientation: A western blot detects proteins with antibodies after separation by electrophoresis.

The nature of data set [3]: Anti-prion activity against RML infected mouse ScGT1 cell lysate assessed as PrPSc residual level at 10 uM measured after 5 days by Western blot analysis relative to control. The note with it: time 5 day. It is filed as functional. In a few lines:
as §2

Data set [4] can be described thus: Cytotoxicity against RML infected mouse ScGT1 cells assessed as reduction in cell viability at 0.1 uM measured after 5 days by MTT assay relative to control. It is filed as toxicity, cell-based. The note with it: scgt1, 120 h, time 5 day. Summed up:
as §1

A short description of data set [5]: Cytotoxicity against RML infected mouse ScGT1 cells assessed as reduction in cell viability at 10 uM measured after 5 days by MTT assay relative to control. It is filed as toxicity, cell-based. The note with it: scgt1, 120 h, time 5 day. In a few lines: as §1
Data set [6] can be described thus: Anti-prion activity against RML infected mouse ScGT1 cell lysate assessed as PrPSc residual level at 1 uM measured after 5 days by Western blot analysis relative to control. The settings on record: time 5 day. The data set is classed as functional. Summed up: as §2
Data set [7] concerns the target Major prion protein (Mus musculus) (UniProt P04925). The data set is described as follows: Inhibition of full length recombinant mouse PrP (89 to 231 residues) expressed in Escherichia coli BL21 (DE3) cells to PrPSc conversion assessed as vCJD prion amplification at 10 uM.
Data set [8] can be described thus: Anti-prion activity against 22L prion infected mouse ScGT1 cells assessed as reduction in PrPSc level measured after 5 days by Western blot analysis. It is filed as functional, cell-based. The settings on record: ScGT1, 120 h. Summed up: (§3)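 22L-infected ScGT1 or ScN2a cells given compound in medium (vehicle ≤0.001% DMSO), triplicate. Lysates digested with 20 µg/mL PK for 1 h at 37 °C, stopped with PMSF, ultracentrifuged; PK-resistant PrP detected by Western blot with anti-PrP Fab D18 and HRP-conjugated secondary, ECL read-out.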

Data set [9] in a line: Anti-prion activity against RML infected mouse ScGT1 cell assessed as PrPSc clearance level measured after 5 days by Western blot analysis. The note with it: ScGT1, 120 h. The data set is classed as functional, cell-based. In a few lines:
as §2

The test system of another data set is GT1. Nature of the data set: Anti-prion activity against mouse GT1 cells assessed as reduction in PrPSc level at 0.1 to 10 uM measured after 5 days by Western blot analysis. It is filed as functional, cell-based. The note with it: dose 0.1-10 µM, time 5.0 day.
Data set [10] concerns the target Major prion protein (Mus musculus) (UniProt P04925). The data set is described as follows: Inhibition of full length recombinant mouse PrP (89 to 231 residues) expressed in Escherichia coli BL21 (DE3) cells to PrPSc conversion assessed as lag time for protein aggregation at 4 uM measured after 72 hrs by spectramax fluorescence microplate reader analysis.
Data set [11] deals with N2a. The data set is described as follows: Effect on N2a mouse cells assessed appearance of protein aggregates measured after 60 mins by fluorescence based confocal microscopy based analysis. It is filed as functional, cell-based. In a few lines:
(§4)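 N2a cells on coverslips at semi-confluence for 24 h, fixed in 4% paraformaldehyde, permeabilised with 0.2% Triton X-100, denatured with 6 M GdnHCl for 10 min, blocked with 1% BSA, then stained with 0.025% compound for 60 min. Anti-PrP mAb W226 as counterstain, DAPI for nuclei; confocal imaging with FITC/TRITC filters.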

Data set [12] addresses Major prion protein (Mus musculus) (UniProt P04925). The data set is described as follows: Inhibition of full length recombinant mouse PrP (89 to 231 residues) expressed in Escherichia coli BL21 (DE3) cells to PrPSc conversion assessed as RML amplification at 10 uM in presence of PMCA.
Data set [13] concerns N2a. Nature of the data set: Effect on N2a mouse cells assessed appearance of protein clusters measured after 60 mins by fluorescence based confocal microscopy based analysis. The data set is classed as functional, cell-based. In a few lines:
as §4

Data set [14] deals with Major prion protein (Mus musculus) (UniProt P04925). The data set is described as follows: Inhibition of full length recombinant mouse PrP (89 to 231 residues) expressed in Escherichia coli BL21 (DE3) cells to PrPSc conversion assessed as lag time for protein aggregation at 40 uM measured after 72 hrs by spectramax fluorescence microplate reader analysis.
For the next data set, the system named is ScN2a. Nature of the data set: Anti-prion activity against 22L prion infected mouse ScN2a cells assessed as reduction in PrPSc level measured after 5 days by Western blot analysis. The data set is classed as functional, cell-based. The note with it: 120 h. In a few lines: as §3
Data set [15] is described as follows: Anti-prion activity against RML infected mouse ScGT1 cells assessed as reduction in PrPSc level measured after 5 days by Western blot analysis. It is filed as functional, cell-based. The note with it: ScGT1, 120 h. Summed up:
as §2

The target in data set [16] is Major prion protein (Mus musculus) (UniProt P04925). The data set is described as follows: Inhibition of full length recombinant mouse PrP (89 to 231 residues) expressed in Escherichia coli BL21 (DE3) cells to PrPSc conversion assessed as vCJD prion amplification at 10 uM in presence of PMCA. Summed up: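 vCJD prions serially diluted 10^-5 to 10^-8 into 10% brain homogenate from Tg(MHu2M) mice expressing chimeric human-murine PrP, in conversion buffer with 0.05% digitonin. Substrate supplemented with PBS or 10 µM compound. PMCA: incubation at 37/40 °C with 40 s sonication pulses at 270–280 W.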

For data set [17] the target is unchanged. Nature of the data set: Inhibition of full length recombinant mouse PrP (89 to 231 residues) expressed in Escherichia coli BL21 (DE3) cells to PrPSc conversion assessed as RML amplification at 10 uM.
For data set [18] the target is unchanged. The data set is described as follows: Inhibition of full length recombinant mouse PrP (89 to 231 residues) expressed in Escherichia coli BL21 (DE3) cells to PrPSc conversion assessed as lag time for protein aggregation at 20 uM measured after 72 hrs by spectramax fluorescence microplate reader analysis.
Data set [19] in a line: (§5) Anti-prion activity against RML infected mouse ScGT1 cells assessed as inhibition of PrPSc formation measured after 5 days by Western blot analysis. The data set is classed as functional. The note with it: dose 0.1-10 µM; time 5 day. In a few lines:
as §2

Another data set deals with ScGT1. The data set is described as §5. The settings on record: dose 0.1-10 µM, time 5.0 day. It is filed as functional. In a few lines: as §2

Chain of Major prion protein (Mus musculus) (P04925 whole entry, the tested form may be a part): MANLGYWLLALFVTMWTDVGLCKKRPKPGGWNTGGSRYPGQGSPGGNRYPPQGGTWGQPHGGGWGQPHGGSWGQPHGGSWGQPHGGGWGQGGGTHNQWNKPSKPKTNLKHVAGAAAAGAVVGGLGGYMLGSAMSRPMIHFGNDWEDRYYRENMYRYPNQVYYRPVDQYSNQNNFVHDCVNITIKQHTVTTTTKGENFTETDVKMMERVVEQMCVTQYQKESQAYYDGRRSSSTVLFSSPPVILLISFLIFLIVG

In the case of `O=C(CN1CCCCC1)Nc1ccc2[nH]c3ccc(NC(=O)CN4CCCCC4)cc3c2c1`, the “Cell viability (% of control)” value in [1] is 76%. Also, the Activity is 109% in data set [2], 44% in data set [3], 69% in [5] and 105% in data set [6]. In addition, the “Cell viability relative to control” value in data set [4] was 81%.
Consider `O=C(CN1CCN(c2ccccc2)CC1)Nc1ccc2[nH]c3ccc(NC(=O)CN4CCN(c5ccccc5)CC4)cc3c2c1`, for which the “Cell viability (% of control)” value in data set [1] is recorded as 73%. Further, the Activity in data set [2] was determined as 124%; in data set [3], 134%; in data set [5] it was 63%; in [6] it was 136%. Moreover, the “Cell viability relative to control” value in data set [4] is recorded as 71%.
Turning to `CN1CCN(CC(=O)Nc2ccc3[nH]c4ccc(NC(=O)CN5CCN(C)CC5)cc4c3c2)CC1`, in [1], the “Cell viability (% of control)” value is recorded as 70%. In addition, the Activity in data set [2] came to 85%; in data set [3] it was 28%; in data set [5] it was 47%; in [6], 46%. Further, the “Cell viability relative to control” value in data set [4] was 99%.
A word on the EC50: it is the concentration giving half of the maximal effect. Regarding `CN(C)CC(=O)Nc1ccc2[nH]c3ccc(NC(=O)CN(C)C)cc3c2c1`, the inhibition entry in data set [7], in data set [16] and in data set [17] was “inactive” throughout. Further, the EC50 in data set [8] came out at 33.5 µM; in data set [9], 6.6 µM; in the data set on ScN2a it was 7.3 µM; in [15], 1.35 µM. The “Cell viability (% of control)” value in data set [1] is 99%. For the same compound, the outcome with GT1 and with N2a [13] was inactive. For the same compound, the Activity in data set [2] was 130%; in data set [3], 17%; in [5], 95%; in data set [6], 47%. For the same compound, the TIME in data set [10] is 21.5 h; in data set [14], 9.5 h; in data set [18] it was 5 h. Further, the result in the data set with N2a [11] was Active. The inhibition result in data set [12] was “Active”. Also, the “Cell viability relative to control” value in [4] is 111%.
Take `O=C(CN1CCCC1)Nc1ccc(Cc2ccc(NC(=O)CN3CCCC3)cc2)cc1`: the EC50 in data set [9] turned out to be 2.5 µM. Also, in data set [1], the “Cell viability (% of control)” value came to 69%. For the same compound, in the data set with GT1, the outcome was inactive. The Activity in [2] amounted to 127%; in [3], 13%; in data set [5] it was 50%; in data set [19] it was 7.8 µM; in data set [6], 103%. In addition, the “Cell viability relative to control” value in data set [4] is recorded as 85%.
Take `O=C(CN1CCOCC1)Nc1ccc2[nH]c3ccc(NC(=O)CN4CCOCC4)cc3c2c1`: the “Cell viability (% of control)” value in [1] is given as 86%. Further, the Activity in data set [2] is 96%; in data set [3] it was 59%; in data set [5], 84%; in data set [6] it was 102%. The “Cell viability relative to control” value in data set [4] was determined as 101%.
As for `CCN(CC)CC(=O)Nc1ccc2[nH]c3ccc(NC(=O)CN(CC)CC)cc3c2c1`, the EC50 was determined as 8 µM in data set [9] and 2.25 µM in data set [15]. In data set [1], the “Cell viability (% of control)” value was 99%. Further, the result with GT1 was inactive. The Activity turned out to be 84% in [2], 31% in [3], 103% in data set [5] and 57% in data set [6]. The “Cell viability relative to control” value in [4] is recorded as 108%.
Consider `CC(C)N(CC(=O)Nc1ccc2[nH]c3ccc(NC(=O)CN(C(C)C)C(C)C)cc3c2c1)C(C)C`, for which the “Cell viability (% of control)” value in data set [1] was 75%. Moreover, the Activity amounted to 73% in [2], 24% in data set [3], 61% in data set [5] and 39% in data set [6]. The “Cell viability relative to control” value in data set [4] is listed as 92%.
`O=C(Cn1ccnc1)Nc1ccc2[nH]c3ccc(NC(=O)Cn4ccnc4)cc3c2c1`: the “Cell viability (% of control)” value in data set [1] is given as 89%. In addition, the Activity in data set [2] was determined as 120%; in data set [3], 74%; in data set [5] it was 77%; in data set [6], 98%. Also, in data set [4], the “Cell viability relative to control” value was found to be 100%.
Regarding `O=C(CN1CCCC1)Nc1ccc2[nH]c3ccc(NC(=O)CN4CCCC4)cc3c2c1`, in [1], the “Cell viability (% of control)” value is given as 85%. For the same compound, the Activity was 148% in [2]; 27% in data set [3]; 71% in data set [5]; “Dose-Dependent Effect” with ScGT1; 7.4 µM in [19]; 103% in data set [6]. Moreover, in data set [4], the “Cell viability relative to control” value is given as 118%.
As to `O=C(CN1CCCC1)Nc1ccc2[nH]c3ccccc3c2c1`, in data set [1], the “Cell viability (% of control)” value is 72%. Besides, the Activity was 78% in data set [2], 26% in data set [3], 29% in data set [5] and 75% in data set [6]. Besides, the “Cell viability relative to control” value in data set [4] came out at 83%.
